Measured values gathered from unrelated publications.
Lines come from different studies, so protocols differ.
Cell line: HepG2
Observed: cell growth or viability

Structure (SMILES)	assay	setting	IC50
Cc1ccc2c(Cl)cc(Cl)c(O)c2n1	MTT	48 h	> 100 µM
Oc1cccc(-c2nc3ccccc3[nH]2)c1	MTT	48 h	83 µM
COc1cc2ncnc(Nc3ccc(F)c(Cl)c3)c2cc1NC(=O)N/N=C/c1cccn1CCCN1CCCCC1	MTT	72 h	0.31 µM
Oc1ncnc2cc(Nc3nc(-c4ccc(Br)cc4)cs3)ccc12	MTT		9.85 µM
Cc1ccc2nc(-c3ccc(Cl)cc3Cl)[nH]c2c1	MTT	48 h	30.7 µM
CC(=O)O[C@@]12CO[C@@H]1C[C@H](O)[C@@]1(C)C(=O)[C@H](O)C3=C(C)[C@@H](OC(=O)[C@H](O)[C@@H](NC(=O)OC(C)(C)C)c4ccccc4)C[C@@](O)([C@@H](OC(=O)c4ccccc4)[C@H]21)C3(C)C	CCK-8	72 h	0.11 µM
Fc1ccc(-c2nc3ccccc3n2Cc2ccccc2)cc1	MTT		45.9 µM
COc1cc2ncnc(Nc3ccc(F)c(Cl)c3)c2cc1NC(=O)N/N=C/c1cccn1CCCN1CCOCC1	MTT	72 h	0.12 µM
O=C(/C=C/c1ccc(O)c(O)c1)O[C@@H]1C[C@](O)(C(=O)O)C[C@@H](O)[C@H]1O	WST-1	48 h	24.6 µM
COc1cccc2c1C(=O)c1c(O)c3c(c(O)c1C2=O)C[C@@](O)(C(=O)CO)C[C@@H]3O[C@H]1C[C@H](N)[C@H](O)[C@H](C)O1	MTT	48 h	0.1 µM
CC(C)C(=O)Nc1ccc([N+](=O)[O-])c(C(F)(F)F)c1	CCK-8	48 h	2.54 µM
Fc1ccc(-c2nc3ccccc3[nH]2)cc1	MTT	48 h	35.8 µM
Cc1ccc(-c2csc(Nc3ccc4c(O)ncnc4c3)n2)cc1	MTT		12.6 µM
COc1cccc(-c2nc3ccccc3n2Cc2ccccc2)c1	MTT		40.7 µM
COc1cc2ncnc(Nc3ccc(F)c(Cl)c3)c2cc1NC(=O)N/N=C/c1cccn1CCN1CCOCC1	MTT	72 h	0.03 µM
c1ccc(-c2ccccn2)nc1	MTT	48 h	> 50 µM
O=C(N/N=C/CN1CCCCC1)Nc1cc2c(Nc3ccc(F)c(Cl)c3)ncnc2cc1O[C@H]1CCOC1	MTT	72 h	0.42 µM
CNC(=O)c1cc(Oc2ccc(NC(=O)Nc3ccc(Cl)c(C(F)(F)F)c3)cc2)ccn1	MTT	24 h	16.9 µM
COc1cc(-c2nc(OCc3cn(CC(=O)Nc4ccc(C)cc4)nn3)c3ccccc3n2)cc(OC)c1OC	MTT	72 h	13.6 µM
CC1=C(O)C(=O)C=C2C1=CC=C1[C@@]2(C)CC[C@@]2(C)[C@@H]3C[C@](C)(C(=O)OCCCCCO)CC[C@]3(C)CC[C@]12C	MTT	48 h	10.1 µM

Structure (SMILES)	assay	setting	IC50
COc1cccc2c1C(=O)c1c(O)c3c(c(O)c1C2=O)C[C@@](O)(C(=O)CO)C[C@@H]3O[C@H]1C[C@H](N)[C@H](O)[C@H](C)O1	neutral red	48 h	0.23 µg/mL
COC(=O)CN=c1scc(-c2ccccc2)n1-c1ccccc1[N+](=O)[O-]	MTT		15.4 µM
CN(C)CCn1cccc1/C=N/NC(=O)Nc1cc2c(Nc3ccc(F)c(Cl)c3)ncnc2cc1O[C@H]1CCOC1	MTT	72 h	0.04 µM
Cc1cc(=O)oc2ccc(-c3cc(-c4ccc(Br)cc4)nc(N)n3)c(O)c12	MTT	72 h	> 128 µg/mL
COc1cc2c(Nc3ccc(NC(=O)c4ccccc4)cc3)ncnc2cc1OCCCN1CCOCC1	MTS	48 h	3.3 µM
Cc1ccc(NC(=O)NNC(=O)c2ccc(Nc3nccc(-c4cccnc4)n3)cc2)cc1	MTT	24 h	> 40 µM
Nc1ccc(-c2csc(Nc3ccc4c(O)ncnc4c3)n2)cc1	MTT		15 µM
CN1CCN(CCCn2cccc2/C=N/NC(=O)Nc2cc3c(Nc4ccc(F)c(Cl)c4)ncnc3cc2O[C@H]2CCOC2)CC1	MTT	72 h	0.68 µM
CC1(C)CC[C@]2(C)CC[C@]3(C)C(=CC[C@@H]4[C@@]5(C)CC[C@H](O)C(C)(C)[C@@H]5CC[C@]43C)[C@@H]2C1	WST-1	48 h	82.8 µM
Cc1cc(=O)oc2ccc(-c3cc(-c4cccc(Cl)c4)nc(N)n3)c(O)c12	MTT	72 h	> 128 µg/mL
Cc1ccc2nc(-c3ccc([N+](=O)[O-])cc3)n(Cc3ccccc3)c2c1	MTT		6.74 µM
CC1=C(O)C(=O)C=C2C1=CC=C1[C@@]2(C)CC[C@@]2(C)[C@@H]3C[C@](C)(C(=O)OCCCn4ccc5ccccc54)CC[C@]3(C)CC[C@]12C	MTT	48 h	> 100 µM
O=C(NNC(=O)c1ccc(Nc2nccc(-c3ccccn3)n2)cc1)NC1CCCC1	MTT		> 40 µM
O=C(N/N=C/c1cccn1CCN1CCOCC1)Nc1cc2c(Nc3ccc(F)c(Cl)c3)ncnc2cc1O[C@H]1CCOC1	MTT	72 h	1.68 µM
O=[N+]([O-])c1ccc(Cn2cc(Cn3c4ccccc4c4nc5ccccc5nc43)nn2)cc1	MTT	24 h	> 100 µM
COc1cc2ncnc(Nc3ccc(F)c(Cl)c3)c2cc1NC(=O)N/N=C/c1cccn1CCN1CCN(C)CC1	MTT	72 h	0.22 µM
Cc1ccc2nc(-c3ccncc3)[nH]c2c1	MTT	48 h	52.6 µM
COc1ccc(Nc2nc(-n3nc(C)cc3C)nc(-n3nc(C)cc3C)n2)cc1	MTT	72 h	5.42 µM
c1ccc2[nH]c(-c3ccncc3)nc2c1	MTT	48 h	87.7 µM
CC1=C(O)C(=O)C=C2C1=CC=C1[C@@]2(C)CC[C@@]2(C)[C@@H]3C[C@](C)(C(=O)OCCCCCCCO)CC[C@]3(C)CC[C@]12C	MTT	48 h	7.21 µM
